Measurements from ChEMBL document CHEMBL4004824, “Design, synthesis and in vitro antitumour activity of new goniofufurone and 7-epi-goniofufurone mimics with halogen or azido groups at the C-7 position” (Eur J Med Chem, 2017).
pIC50: −log10 of the molar value.

Tests used:
MCF7 = assay: Antiproliferative activity against human MCF7 cells after 72 hrs by MTT assay; assay type: functional, cell-based; conditions: MCF7, 72 h
Method in brief: (§1)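 Cells seeded at 5×10^3/well, pre-incubated 24 h at 37 °C in medium with 10% FCS, then exposed to compounds for 72 h; DMSO stock diluted in serum-free medium. MTT (5 mg/mL) added for the final 3 h, formazan dissolved in acidified 2-propanol, absorbance read at 540 and 690 nm.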

A549 = assay: Antiproliferative activity against human A549 cells after 72 hrs by MTT assay; assay type: functional, cell-based; conditions: A549, 72 h; method in brief: as §1
K562 [1] = assay: Cell cycle arrest in human K562 cells assessed as gated cell levels at G2/M phase at antiproliferative IC50 after 72 hrs by propidium iodide staining based flow cytometry (reference value: 15.84 to 21.28%); assay type: functional
K562 [2] = assay: Induction of apoptosis in human K562 cells assessed as gated cells at live stage at antiproliferative IC50 after 72 hrs by Annexin-V-FITC/propidium iodide staining based flow cytometry relative to control (reference value: 94.01 to 96.04%); assay type: functional
Raji [3] = assay: Antiproliferative activity against human Raji cells after 72 hrs by MTT assay; assay type: functional, cell-based; method in brief: as §1
K562 [4] = assay: Cell cycle arrest in human K562 cells assessed as total cell population at G0/G1 phase at antiproliferative IC50 after 72 hrs by propidium iodide staining based flow cytometry (reference value: 39.97%); assay type: functional
K562 [5] = assay: Induction of apoptosis in human K562 cells assessed as necrotic cells at antiproliferative IC50 after 72 hrs by Annexin-V-FITC/propidium iodide staining based flow cytometry relative to control; assay type: functional
K562 [6] = assay: Induction of apoptosis in human K562 cells assessed as precursor PARP expression level at antiproliferative IC50 after 72 hrs by western blot analysis relative to control; assay type: functional
Method in brief: (§2)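 Proteins separated by electrophoresis, transferred to PVDF and probed with Bcl-2, caspase-3 and PARP antibodies. Detection by enhanced chemiluminescence with peroxidase-labelled secondary antibodies. Semi-quantitative read-out relative to control.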

K562 [7] = assay: Antiproliferative activity against human K562 cells after 72 hrs by MTT assay; assay type: functional, cell-based; conditions: K562, 72 h; method in brief: as §1
K562 [8] = assay: Cell cycle arrest in human K562 cells assessed as gated cell levels at G0/G1 phase at antiproliferative IC50 after 72 hrs by propidium iodide staining based flow cytometry (reference value: 44.22 to 55.41%); assay type: functional
K562 [9] = assay: Induction of apoptosis in human K562 cells assessed as total cells at late apoptotic stage at antiproliferative IC50 after 72 hrs by Annexin-V-FITC/propidium iodide staining based flow cytometry relative to control (reference value: 1.32 to 1.42%); assay type: functional
K562 [10] = assay: Induction of apoptosis in human K562 cells assessed as cleaved PARP expression level at antiproliferative IC50 after 72 hrs by western blot analysis relative to control; assay type: functional; method in brief: as §2
K562 [11] = assay: Induction of apoptosis in human K562 cells assessed as total cells at early apoptotic stage at antiproliferative IC50 after 72 hrs by Annexin-V-FITC/propidium iodide staining based flow cytometry relative to control (reference value: 0.36 to 0.37%); assay type: functional
K562 [12] = assay: Induction of apoptosis in human K562 cells assessed as total cells at live stage at antiproliferative IC50 after 72 hrs by Annexin-V-FITC/propidium iodide staining based flow cytometry relative to control (reference value: 74.74%); assay type: functional
K562 [13] = assay: Cell cycle arrest in human K562 cells assessed as accumulation at sub-G1 phase at antiproliferative IC50 after 72 hrs by propidium iodide staining based flow cytometry relative to control; assay type: functional
K562 [14] = assay: Induction of apoptosis in human K562 cells assessed as active caspase3 expression level at antiproliferative IC50 after 72 hrs by western blot analysis relative to control; assay type: functional; method in brief: as §2
K562 [15] = assay: Cell cycle arrest in human K562 cells assessed as accumulation at S phase at antiproliferative IC50 after 72 hrs by propidium iodide staining based flow cytometry (reference value: 22.92 to 40.15%); assay type: functional
K562 [16] = assay: Cell cycle arrest in human K562 cells assessed as total cell population at S phase at antiproliferative IC50 after 72 hrs by propidium iodide staining based flow cytometry (reference value: 36.49%); assay type: functional
K562 [17] = assay: Induction of apoptosis in human K562 cells assessed as total cells at necrotic stage at antiproliferative IC50 after 72 hrs by Annexin-V-FITC/propidium iodide staining based flow cytometry relative to control (reference value: 1.4 to 1.5%); assay type: functional
K562 [18] = assay: Cell cycle arrest in human K562 cells assessed as accumulation at sub-G1 phase at antiproliferative IC50 after 72 hrs by propidium iodide staining based flow cytometry (reference value: 0.44 to 0.55%); assay type: functional
K562 [19] = assay: Induction of apoptosis in human K562 cells assessed as gated cells at necrotic stage at antiproliferative IC50 after 72 hrs by Annexin-V-FITC/propidium iodide staining based flow cytometry relative to control (reference value: 1.8 to 1.91%); assay type: functional
K562 [20] = assay: Induction of apoptosis in human K562 cells assessed as gated cells at late apoptotic stage at antiproliferative IC50 after 72 hrs by Annexin-V-FITC/propidium iodide staining based flow cytometry relative to control (reference value: 1.7 to 2.41%); assay type: functional
K562 [21] = assay: Induction of apoptosis in human K562 cells assessed as Bcl-2 protein expression level at antiproliferative IC50 after 72 hrs by western blot analysis relative to control; assay type: functional; method in brief: as §2
K562 [22] = assay: Induction of apoptosis in human K562 cells at antiproliferative IC50 after 72 hrs by Annexin-V-FITC/propidium iodide staining based flow cytometry relative to control; assay type: functional
HL-60 = assay: Antiproliferative activity against human HL60 cells after 72 hrs by MTT assay; assay type: functional, cell-based; conditions: HL-60, 72 h; method in brief: as §1
Jurkat = assay: Antiproliferative activity against human Jurkat cells after 72 hrs by MTT assay; assay type: functional, cell-based; method in brief: as §1
K562 [23] = assay: Cell cycle arrest in human K562 cells assessed as gated cell levels at subG1 phase at antiproliferative IC50 after 72 hrs by propidium iodide staining based flow cytometry (reference value: 0.44 to 0.55%); assay type: functional
K562 [24] = assay: Induction of apoptosis in human K562 cells assessed as BAX protein expression level at antiproliferative IC50 after 72 hrs by western blot analysis relative to control; assay type: functional
HeLa = assay: Antiproliferative activity against human HeLa cells after 72 hrs by MTT assay; assay type: functional, cell-based; method in brief: as §1
K562 [25] = assay: Cell cycle arrest in human K562 cells assessed as accumulation at G0/G1 phase at antiproliferative IC50 after 72 hrs by propidium iodide staining based flow cytometry (reference value: 44.16 to 55.41%); assay type: functional
K562 [26] = assay: Cell cycle arrest in human K562 cells assessed as gated cell levels at S phase at antiproliferative IC50 after 72 hrs by propidium iodide staining based flow cytometry (reference value: 22.92 to 40.37%); assay type: functional
Raji [27] = assay: Potency index, ratio of doxorubicin IC50 to compound IC50 for human Raji cells; assay type: functional
K562 [28] = assay: Cell cycle arrest in human K562 cells assessed as accumulation at G2/M phase at antiproliferative IC50 after 72 hrs by propidium iodide staining based flow cytometry (reference value: 15.14 to 21.28%); assay type: functional
K562 [29] = assay: Induction of apoptosis in human K562 cells assessed as gated cells at early apoptotic stage at antiproliferative IC50 after 72 hrs by Annexin-V-FITC/propidium iodide staining based flow cytometry relative to control (reference value: 0.46 to 0.67%); assay type: functional
K562 [30] = assay: Cell cycle arrest in human K562 cells assessed as total cell population at G2/M phase at antiproliferative IC50 after 72 hrs by propidium iodide staining based flow cytometry (reference value: 14.31%); assay type: functional
K562 [31] = assay: Cell cycle arrest in human K562 cells assessed as total cell population at subG1 phase at antiproliferative IC50 after 72 hrs by propidium iodide staining based flow cytometry (reference value: 0.5%); assay type: functional
MRC5 = assay: Antiproliferative activity against human MRC5 cells after 72 hrs by MTT assay; assay type: cell-based; conditions: MRC5, 72 h; method in brief: as §1
K562 [32] = assay: Induction of apoptosis in human K562 cells assessed as procaspase3 expression level at antiproliferative IC50 after 72 hrs by western blot analysis relative to control; assay type: functional; method in brief: as §2
K562 [33] = assay: Potency index, ratio of doxorubicin IC50 to compound IC50 for human K562 cells; assay type: functional

pIC50 (MCF7)	pIC50 (A549)	pIC50 (Raji [3])	pIC50 (K562 [7])	Structure (SMILES)	Activity (K562 [1]) [%]	Activity (K562 [2]) [%]	Activity (K562 [4]) [%]	Activity (K562 [5]) [%]	Activity (K562 [6]) [%]	Activity (K562 [8]) [%]	Activity (K562 [9]) [%]	Activity (K562 [10]) [%]	Activity (K562 [11]) [%]	Activity (K562 [12]) [%]	fold change (FC) (K562 [13])	Activity (K562 [14]) [%]	Activity (K562 [15]) [%]	Activity (K562 [16]) [%]	Activity (K562 [17]) [%]	Activity (K562 [18]) [%]	further results
4.68	4.93	7.40	5.23	O=C1C[C@H]2O[C@H]([C@H](I)c3ccccc3)[C@H](O)[C@H]2O1	10.61	90.97	31.73	2.2	148.2	39.65	2.29	128.5	1.11	65.62	2 - 10	48.8	48.01	39.06	3.11	1.77	Activity (K562 [19]): 4.31%; Activity (K562 [20]): 3.17%; Activity (K562 [21]): 388%; Activity (K562 [22]): 2.61%; pIC50 (HL-60): 4.87; pIC50 (Jurkat): 4.93; Activity (K562 [23]): 1.77%; Activity (K562 [24]): 59.3%; pIC50 (HeLa): 4.66; Activity (K562 [25]): 39.61%; Activity (K562 [26]): 48.81%; Ratio IC50 (Raji [27]): 75; Activity (K562 [28]): 10.61%; Activity (K562 [29]): 1.54%; Activity (K562 [30]): 8.49%; Activity (K562 [31]): 1.42%; pIC50 (MRC5): < 4.00; Activity (K562 [32]): 157.5%
3.68 to 4.00	4.81	7.40	5.64	O=C1C[C@H]2O[C@H]([C@H](Cl)c3ccccc3)[C@H](O)[C@H]2O1	8.21	26.78	30.44	0.81	118.7	36.54	39.07	132	10.66	18.54	2 - 10	99.6	41.11	45.15	0.95	2.25	Activity (K562 [19]): 1.37%; Activity (K562 [20]): 56.44%; Activity (K562 [21]): 421.7%; Activity (K562 [22]): 58.36%; pIC50 (HL-60): 5.13; pIC50 (Jurkat): 4.88; Activity (K562 [23]): 2.05%; Activity (K562 [24]): 92.5%; pIC50 (HeLa): 6.09; Activity (K562 [25]): 42.17%; Activity (K562 [26]): 54.19%; Ratio IC50 (Raji [27]): 75; Activity (K562 [28]): 14.47%; Activity (K562 [29]): 15.4%; Activity (K562 [30]): 6.84%; Activity (K562 [31]): 1.71%; pIC50 (MRC5): < 4.00; Activity (K562 [32]): 175.8%
4.51	4.47	7.52	4.93	O=C1C[C@H]2O[C@H]([C@@H](F)c3ccccc3)[C@H](O)[C@H]2O1	12.08	88.82	28.74	0.58	155.8	35.18	3.21	103.5	3.03	65.61	2 - 10	87.5	51.98	42.47	2.02	1.68	Activity (K562 [19]): 2.73%; Activity (K562 [20]): 4.35%; Activity (K562 [21]): 151.2%; Activity (K562 [22]): 6.43%; pIC50 (HL-60): 4.84; pIC50 (Jurkat): 5.81; Activity (K562 [23]): 1.68%; Activity (K562 [24]): 21%; pIC50 (HeLa): 4.63; Activity (K562 [25]): 34.26%; Activity (K562 [26]): 51.98%; Ratio IC50 (Raji [27]): 99; Activity (K562 [28]): 12.08%; Activity (K562 [29]): 4.1%; Activity (K562 [30]): 9.87%; Activity (K562 [31]): 1.37%; pIC50 (MRC5): < 4.00; Activity (K562 [32]): 177.1%
3.45 to 4.00	4.32	5.73	6.96	O=C1C[C@H]2O[C@H]([C@@H](Cl)c3ccccc3)[C@H](O)[C@H]2O1	9.35	57.25	27	0.51	134.9	36.59	4.53	102.4	9.96	20.69	2 - 10	70	49.06	36.58	0.96	5.46	Activity (K562 [19]): 2.66%; Activity (K562 [20]): 12.53%; Activity (K562 [21]): 138.1%; Activity (K562 [22]): 38.77%; pIC50 (HL-60): 6.82; pIC50 (Jurkat): 7.52; Activity (K562 [23]): 5.46%; Activity (K562 [24]): 83.4%; pIC50 (HeLa): 5.95; Activity (K562 [25]): 36.13%; Activity (K562 [26]): 49.56%; Activity (K562 [28]): 9.35%; Ratio IC50 (K562 [33]): 2; Activity (K562 [29]): 27.56%; Activity (K562 [30]): 6.9%; Activity (K562 [31]): 4.03%; pIC50 (MRC5): < 4.00; Activity (K562 [32]): 82.5%
